The values below come from ChEMBL document CHEMBL2146387, “Synthesis and biological evaluation of a new vitamin D2 analogue” (Bioorg Med Chem Lett, 2012).

The subject of data set [1] is Mus musculus. The data set can be described thus: Toxicity in mouse assessed as increase in plasma calcium level at 5 ug/kg, ip qd for 4 days measured after 24 to 96 hrs postdose. The class given is organism-based. The note with it: in vivo, 0.005 mg/kg. A digest of the protocol:
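Mice (n = 5/group) were dosed ip daily at 5 µg/kg body weight for 4 days, with isopropanol as vehicle. Plasma calcium was read by arsenazo III metallochromic absorbance before injection (0 h, basal) and at 24, 48, 72 and 96 h. Data are means ± SD of five animals, and the experiment was run twice.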

The subject of data set [2] is Mus musculus. The data set can be described thus: Toxicity in mouse assessed as increase in haematocrit at 5 ug/kg, ip qd for 4 days after 72 hrs of last postdose. Conditions: in vivo, 0.005 mg/kg. In kind it is organism-based. A digest of the protocol: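 Mice (n = 5/group) received a daily intraperitoneal injection at 5 µg/kg body weight for 4 days, with isopropanol as vehicle. Blood was drawn before dosing and at 24, 48, 72 and 96 h, and haematocrit was recorded from these samples.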

Data set [3] in a line: AUC (0 to 24 hrs) in mouse at 5 ug/kg. More on the design: dose 5 ug/kg, time < 24 hr. Conditions: plasma, 0.005 mg/kg. In kind it is ADME, organism-based.
Data set [4] in a line: Cmax in mouse at 5 ug/kg. The class given is ADME, organism-based. More on the design: dose 5 ug/kg. The note with it: in vivo, 0.005 mg/kg.
The subject of data set [5] is Mus musculus. Kind of data set: Toxicity in mouse assessed as mortality at 5 ug/kg, ip qd for 4 days. The note with it: in vivo, 0.005 mg/kg, 96 h. In kind it is organism-based. Put shortly:
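Mice, groups of 5, given daily intraperitoneal injection at 5 µg/kg body weight for 4 days, isopropanol vehicle group alongside. Blood collected before dosing and at 24, 48, 72 and 96 h for plasma calcium (arsenazo III absorbance). Health condition recorded daily; deaths noted. Experiment repeated two times.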

A short description of data set [6]: Cytotoxicity against human HN12 assessed as decrease in cell count after 120 hrs. The class given is functional. Conditions: HN12, 120 h.
A further data set has as its system HCT-116. The data set can be described thus: Cytotoxicity against human HCT116 assessed as decrease in cell count after 120 hrs. The class given is functional, cell-based. Conditions: HCT-116, 120 h.

Consider `C=C1/C(=C\C=C2/CCC[C@]3(C)[C@@H]([C@H](C)CCCC(C)(C)O)CC[C@@H]23)C[C@@H](O)C[C@@H]1O` [CALCITRIOL], for which the Activity entry in the data set with Mus musculus [1], in the data set on Mus musculus [2] and with Mus musculus [5] was “Toxic” each time. Moreover, the AUC(0-t) (commonly exposure summed from dosing to a finite time, without extrapolation to infinity) at 24 h in data set [3] was over 40 ng·h/mL. In data set [4], the Cmax (usually the peak of the concentration-time curve) is over 10 ng/mL.

On to `C=C1/C(=C\C=C2/CCC[C@]3(C)[C@@H]([C@H](C)/C=C\[C@H](C)C(O)(CC)CC)CC[C@@H]23)C[C@@H](O)C[C@@H]1O`, for which the Activity entry in the data set on Mus musculus [1], in the data set on Mus musculus [2] and with Mus musculus [5] was “Toxic” throughout. Further, the figures for the IC50 (in data set [6]; with HCT-116) were 5.05 nM and 0.76 nM, respectively.
